What was measured:
[1] = (§1) Inhibition of human CD4+ve Th cell proliferation; type: functional, tissue-based
Method in brief: (§2)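 Human T cells, proliferation inhibition measured over a dose series, run in triplicate (n=3). IC50 was taken from dose-response curves fitted by four-parameter non-linear regression.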

[2] = (§3) Inhibition of human CD8+ve […] cell proliferation; type: functional, tissue-based; conditions: CD8-positive T cell; method in brief: as §2
CD4+ve Th = assay: as §1; type: functional, tissue-based; method in brief: as §2
[3] = Inhibition of human T cell proliferation relative to control; type: functional
T cell = assay: Immunosuppressive activity in human primary T-cells extracted form PBMC assessed as inhibition of CD3/CD28-induced IFN-gamma recovery in cell culture media at 2-32 uM incubated for 120 hrs by ELISA; type: functional, tissue-based; conditions: dose microM 2-32, time 120.0 hrs
CD8-positive T cell = assay: as §3; type: functional, tissue-based; method in brief: as §2
[4] = Immunosuppressive activity in human primary T-cells extracted from PBMC assessed as inhibition of CD3/CD28-induced IFN-gamma recovery in cell culture media incubated for 120 hrs by ELISA relative to control; type: functional
[5] = Inhibition of B cell (unknown origin) proliferation; type: functional, tissue-based
[6] = Inhibition of T cell (unknown origin) proliferation; type: functional, tissue-based

SMILES	IC50 [1]	IC50 [2]	further results
C[C@H]1[C@@H](O[C@@H]2O[C@H](CO)[C@@H](O[C@H]3O[C@H](CO)[C@@H](O)[C@H](O)[C@H]3O)[C@H](O)[C@H]2O)O[C@@H]2O[C@@]3(C)CC[C@H]4[C@H](C)CC[C@@H]1[C@@]24OO3	9.09 µM	4 µM	
C[C@H]1[C@@H](O[C@H]2O[C@H](CO)[C@H](O)[C@H](O)[C@H]2O)O[C@@H]2O[C@@]3(C)CC[C@H]4[C@H](C)CC[C@@H]1[C@@]24OO3	10.4 µM	8.63 µM	
C[C@H]1[C@@H](O[C@H]2OC[C@@H](O)[C@H](O)[C@H]2O)O[C@@H]2O[C@@]3(C)CC[C@H]4[C@H](C)CC[C@@H]1[C@@]24OO3	10.8 µM	9.52 µM	
C[C@H]1[C@@H](O[C@H]2OC[C@H](O)[C@H](O)[C@H]2O)O[C@@H]2O[C@@]3(C)CC[C@H]4[C@H](C)CC[C@@H]1[C@@]24OO3	14.1 µM	13 µM	
C[C@H]1[C@@H](O[C@H]2O[C@H](CO)[C@@H](O)[C@H](O)[C@H]2O)O[C@@H]2O[C@@]3(C)CC[C@H]4[C@H](C)CC[C@@H]1[C@@]24OO3	17.9 µM	19.4 µM	
C[C@H]1[C@H](O[C@@H]2O[C@H](CO)[C@@H](O)[C@H](O)[C@@H]2O)O[C@@H]2O[C@@]3(C)CC[C@H]4[C@H](C)CC[C@@H]1[C@@]24OO3	3.49 µM	2.65 µM	inhibition (CD4+ve Th): Dose-dependent effect; inhibition (INH) [3]: 88%; inhibition (T cell): Dose-dependent effect; inhibition (CD8-positive T cell): Dose-dependent effect; inhibition (INH) [4]: 98%
C[C@H]1[C@@H](O)O[C@@H]2O[C@@]3(C)CC[C@H]4[C@H](C)CC[C@@H]1[C@@]24OO3 [ARTENIMOL]	4.03 µM	5.53 µM	
C[C@H]1[C@@H](OCCN)O[C@@H]2O[C@@]3(C)CC[C@H]4[C@H](C)CC[C@@H]1[C@@]24OO3	1.05 µM	1.36 µM	IC50 [5]: 2600 nM; IC50 [6]: 1200 nM
C[C@H]1[C@@H](O[C@H]2O[C@H](CO)[C@@H](O)[C@H](O)[C@@H]2O)O[C@@H]2O[C@@]3(C)CC[C@H]4[C@H](C)CC[C@@H]1[C@@]24OO3	> 32 µM	> 32 µM	
C[C@H]1[C@H](O[C@H]2O[C@@H](C)[C@H](O)[C@@H](O)[C@H]2O)O[C@@H]2O[C@@]3(C)CC[C@H]4[C@H](C)CC[C@@H]1[C@@]24OO3	3.83 µM	3.36 µM	inhibition (CD4+ve Th): Dose-dependent effect; inhibition (T cell): Dose-dependent effect; inhibition (CD8-positive T cell): Dose-dependent effect

Reference: ChEMBL document CHEMBL4725272, “Studies on the stereoselective synthesis and immunosuppressive activity of dihydroartemisinin-O-glycoside derivatives” (Bioorg Med Chem Lett, 2020)
